# Data published in ChEMBL document CHEMBL4138314, “Synthesis and Evaluation of N-Phenyl-3-sulfamoyl-benzamide Derivatives as Capsid Assembly Modulators Inhibiting Hepatitis B Virus (HBV)” (J Med Chem, 2018).
# Activity calls are given as the source filed them. The rule behind the calls is not given here.
# Tests used:
# [1] = Clearance in C57BL/6 mouse at 2.5 mg/kg, iv by LC-MS/MS analysis; format: ADME, organism-based; settings: in vivo
# Summary of the method: (§1)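 Single-dose PK in C57BL/6 mice after intravenous or oral dosing, with oral doses of 10 and 50 mg/kg; plasma clearance and volume of distribution taken from the i.v. arm.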
# HepG2 = test: Cytotoxicity against human HepG2 cells after 4 to 6 days by resazurin assay; format: cell-based; settings: hepg2
# [2] = Unbound fraction in mouse plasma; format: ADME, cell-free
# Cytochrome P450 2C9 = Cytochrome P450 2C9 (Homo sapiens, UniProt P11712); test: Inhibition of CYP2C9 (unknown origin); format: ADME
# Sequence of Cytochrome P450 2C9 (P11712 whole entry): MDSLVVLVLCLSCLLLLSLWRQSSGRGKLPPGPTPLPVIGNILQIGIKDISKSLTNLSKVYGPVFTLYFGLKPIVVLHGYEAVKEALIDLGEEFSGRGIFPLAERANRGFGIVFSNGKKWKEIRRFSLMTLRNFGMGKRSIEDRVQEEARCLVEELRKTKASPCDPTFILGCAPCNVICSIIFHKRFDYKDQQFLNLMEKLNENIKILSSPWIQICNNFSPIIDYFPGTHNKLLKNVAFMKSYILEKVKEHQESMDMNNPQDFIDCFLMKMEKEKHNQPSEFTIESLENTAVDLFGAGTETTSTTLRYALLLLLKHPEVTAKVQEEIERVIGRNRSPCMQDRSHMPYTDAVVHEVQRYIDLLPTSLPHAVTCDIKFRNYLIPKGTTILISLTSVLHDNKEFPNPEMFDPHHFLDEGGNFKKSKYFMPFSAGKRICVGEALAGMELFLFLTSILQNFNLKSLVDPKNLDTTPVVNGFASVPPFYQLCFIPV
# [3] = target: Core antigen (Hepatitis B virus) (UniProt Q03732); test: Induction of HBV Maleimidyl BoDIPY-FL-labeled capsid Cp*150 mutant aggregation incubated for 30 mins measured every 10 secs for 30 mins by fluorescence quenching assay
# Sequence of Core antigen (Hepatitis B virus) (Q03732 as listed by the source): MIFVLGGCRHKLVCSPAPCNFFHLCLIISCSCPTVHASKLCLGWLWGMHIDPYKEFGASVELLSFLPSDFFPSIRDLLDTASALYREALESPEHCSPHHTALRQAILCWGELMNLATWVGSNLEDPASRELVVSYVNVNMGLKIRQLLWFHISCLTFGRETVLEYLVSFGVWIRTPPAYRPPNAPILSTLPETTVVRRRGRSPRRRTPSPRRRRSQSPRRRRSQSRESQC
# [4] = Half life in C57BL/6 mouse at 10 mg/kg, po by LC-MS/MS analysis; format: ADME, organism-based; settings: in vivo; summary of the method: as §1
# [5] = AUC (0 to last) in C57BL/6 mouse at 10 mg/kg, po by LC-MS/MS analysis; format: ADME, organism-based; parameters: dose 10 mg/kg, time 0 - last, route oral; settings: in vivo; summary of the method: as §1
# [6] = Tmax in humanized mouse at 50 mg/kg, sc for 8 days measured on day 8 post last dose by LC-MS/MS analysis; format: ADME, organism-based; settings: in vivo
# [7] = Half life in C57BL/6 mouse at 50 mg/kg, sc by LC-MS/MS analysis; format: ADME, organism-based; settings: in vivo
# Cytochrome P450 1A2 = target: T1, Cytochrome P450 1A2 (Homo sapiens, UniProt P05177); test: Inhibition of CYP1A2 (unknown origin); format: ADME
# T1 sequence (P05177 whole entry): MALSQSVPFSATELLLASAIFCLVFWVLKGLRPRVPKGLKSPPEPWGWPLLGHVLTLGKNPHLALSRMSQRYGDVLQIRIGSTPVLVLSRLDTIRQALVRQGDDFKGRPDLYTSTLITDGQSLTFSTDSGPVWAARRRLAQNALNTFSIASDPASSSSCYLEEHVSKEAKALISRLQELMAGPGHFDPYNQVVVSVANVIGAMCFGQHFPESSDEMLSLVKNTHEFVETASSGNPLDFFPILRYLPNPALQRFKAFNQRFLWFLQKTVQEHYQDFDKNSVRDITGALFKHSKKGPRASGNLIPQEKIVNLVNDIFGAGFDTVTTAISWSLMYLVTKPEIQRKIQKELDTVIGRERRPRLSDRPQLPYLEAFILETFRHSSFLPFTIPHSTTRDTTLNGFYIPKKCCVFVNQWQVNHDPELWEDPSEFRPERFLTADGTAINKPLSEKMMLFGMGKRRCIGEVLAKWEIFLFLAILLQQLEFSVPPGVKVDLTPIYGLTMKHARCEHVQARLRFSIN
# [8] = AUC (0 to 24 hrs) in humanized mouse at 200 mg/kg, sc for 8 days measured on day 8 post last dose by LC-MS/MS analysis; format: ADME, organism-based; parameters: time < 24 hr, dose 200 mg/kg, route subcutaneous; settings: in vivo
# [9] = AUC (0 to infinity) in humanized mouse at 200 mg/kg, sc measured on day 1 post dose by LC-MS/MS analysis; format: ADME, organism-based; parameters: dose 200 mg/kg, route subcutaneous, time infinity; settings: in vivo
# [10] = target: 5-hydroxytryptamine receptor 2B (Homo sapiens, UniProt P41595); test: Agonist activity at 5-HT2B (unknown origin); format: functional
# Sequence of 5-hydroxytryptamine receptor 2B (P41595 whole entry): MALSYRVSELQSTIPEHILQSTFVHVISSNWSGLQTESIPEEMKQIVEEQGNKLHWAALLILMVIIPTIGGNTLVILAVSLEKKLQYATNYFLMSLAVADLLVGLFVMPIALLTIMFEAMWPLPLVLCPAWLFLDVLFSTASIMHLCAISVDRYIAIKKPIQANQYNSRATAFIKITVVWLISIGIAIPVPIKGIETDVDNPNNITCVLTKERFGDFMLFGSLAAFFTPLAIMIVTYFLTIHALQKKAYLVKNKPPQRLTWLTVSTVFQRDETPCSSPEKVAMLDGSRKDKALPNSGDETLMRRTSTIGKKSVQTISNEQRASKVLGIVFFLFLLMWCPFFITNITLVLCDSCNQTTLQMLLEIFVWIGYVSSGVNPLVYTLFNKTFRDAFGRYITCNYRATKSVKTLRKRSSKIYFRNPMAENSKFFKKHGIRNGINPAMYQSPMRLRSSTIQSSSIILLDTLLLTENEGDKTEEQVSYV
# [11] = Drug metabolism in mouse liver microsomes at 1 uM after 15 mins by LC-MS/MS analysis; format: ADME, microsome; settings: read-out: Drug metabolism
# Summary of the method: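 Compound incubated 15 min with human or mouse liver microsomes; stability expressed as percent turnover (metabolised) at 15 min.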
# Cytochrome P450 2D6 = Cytochrome P450 2D6 (Homo sapiens, UniProt P10635); test: Inhibition of CYP2D6 (unknown origin); format: ADME
# Sequence of Cytochrome P450 2D6 (P10635 whole entry): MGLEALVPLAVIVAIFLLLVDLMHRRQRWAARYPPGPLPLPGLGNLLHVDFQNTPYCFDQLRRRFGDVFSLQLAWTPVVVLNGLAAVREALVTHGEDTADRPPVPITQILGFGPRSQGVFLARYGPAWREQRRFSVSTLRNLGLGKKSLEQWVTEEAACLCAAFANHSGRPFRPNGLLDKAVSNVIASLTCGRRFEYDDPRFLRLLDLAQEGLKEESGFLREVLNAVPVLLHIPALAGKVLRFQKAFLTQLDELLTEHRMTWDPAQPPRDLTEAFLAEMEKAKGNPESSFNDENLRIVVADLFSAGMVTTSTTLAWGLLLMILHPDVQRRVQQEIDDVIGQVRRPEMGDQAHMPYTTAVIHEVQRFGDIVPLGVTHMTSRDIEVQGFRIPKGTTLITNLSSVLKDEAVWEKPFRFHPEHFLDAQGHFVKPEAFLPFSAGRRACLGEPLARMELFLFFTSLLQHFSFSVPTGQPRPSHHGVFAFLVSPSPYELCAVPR
# [12] = Cmax in C57BL/6 mouse at 10 mg/kg, po by LC-MS/MS analysis; format: ADME, organism-based; parameters: dose 10 mg/kg, route oral; settings: in vivo
# [13] = Volume of distribution at steady state in C57BL/6 mouse at 2.5 mg/kg, iv by LC-MS/MS analysis; format: ADME, organism-based; settings: in vivo, read-out: Vdss
smiles,measurement,setting,value
Cc1cc(NC(=O)c2cccc(S(=O)(=O)N[C@H]3CCOC3)c2)ccc1F,clearance,[1],34 mL/min/kg
same,EC20,HepG2,10 to 30 µM
same,fraction unbound,[2],0.126
same,IC50,Cytochrome P450 2C9,> 10 µM
same,Activity,[3],Active
same,half-life,[4],1.1 h
same,AUC(0-t),[5],1990 ng·h/mL
same,Tmax,[6],0.8 h
same,half-life,[7],5.3 h
same,IC50,Cytochrome P450 1A2,> 10 µM
same,AUC at 24 h,[8],86900 ng·h/mL
same,AUC(0-inf),[9],12700 ng·h/mL
same,Activity,[10],inactive
same,"metabolised at 0.25 h, 1 µM",[11],51%
same,IC50,Cytochrome P450 2D6,> 10 µM
same,Cmax,[12],1940 ng/mL
same,Vd,[13],1.3 L/kg
